According to ChEMBL document CHEMBL4402517, “Rational modification of Mannich base-type derivatives as novel antichagasic compounds: Synthesis, in vitro and in vivo evaluation” (Bioorg Med Chem, 2019):
pIC50: −log10 of the molar value. Activity calls are given as the source filed them. No cut-off for these calls is given here.

Legend:
[1] = (§1) Toxicity in BALB/c mouse infected with Trypanosoma cruzi MHOM/Pe/2011/Arequipa;DTU 5 bloodstream trypomastigote assessed as decrease in serum urea level in acute phase at 20 mg/kg/day, po administered for 5 consecutive days starting from day 8 post infection and measured at day 14 post infection by biochemical analysis relative to control; format: organism-based; parameters: scale not given: the % may be the effect or the level left; settings: in vivo
Summary of the method: (§2)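 Female BALB/c mice (10–12 weeks, 14–20 g; groups of three) were infected i.p. with 5 × 10^5 Arequipa bloodstream trypomastigotes. Dosing was oral at 20 mg/kg/day for 5 days, from day 8 pi (acute) or day 70 pi (chronic), as a 2 mg/ml suspension in 5% DMSO/0.5% HPMC; controls received vehicle. Cyclophosphamide 200 mg/kg i.p. was given at day 80 pi. Serum was collected 2 days post-treatment and at necropsy by cardiac puncture and compared with infected untreated controls.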

Trypanosoma cruzi [2] = test: (§3) Antitrypanosomal activity against Trypanosoma cruzi MHOM/Pe/2011/Arequipa;DTU 5 bloodstream trypomastigotes infected in BALB/c mouse assessed as reduction in serum Ig-G level in acute phase at 20 mg/kg/day, po administered for 5 consecutive days starting from day 8 post infection followed by cyclophosphamide induced immunosuppression on day 80 post infection and measured at day 100 post infection by ELISA; format: functional, organism-based
Summary of the method: (§4)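 Sera came from infected BALB/c mice (three per group) dosed orally at 20 mg/kg/day for 5 days. Sampling points: 2 days after treatment, the day before immunosuppression (acute only) and necropsy day. Anti-T. cruzi IgG was measured by indirect ELISA using parasite Fe-SOD as antigen, read as OD at 492 nm.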

[3] = Selectivity index, ratio of IC50 for African green monkey Vero cells to IC50 for Trypanosoma cruzi TINF/CH/1956/Tulahuen;DTU 6 trypomastigote forms; format: toxicity; settings: read-out: Selectivity Index
Summary of the method: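 Bloodstream trypomastigotes were taken from BALB/c mice by cardiac puncture and diluted in RPMI with 10% FBS at 2 × 10^6/mL. They were incubated with 3.1–50.0 µM for 24 h at 37 °C in 5% CO2 and counted in a Neubauer chamber. Triplicate, at least three experiments; nonlinear regression.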

Trypanosoma cruzi [4] = test: Antitrypanosomal activity against Trypanosoma cruzi TINF/CH/1956/Tulahuen;DTU 6 amastigote forms measured after 72 hrs by Giemsa staining based assay; format: functional, organism-based; settings: TINF/CH/1956/Tulahuen;DTU 6, 72 h
Summary of the method: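 Vero cells (1 × 10^4/well, on coverslips) left to adhere 24 h at 37 °C, 5% CO2, then infected with trypomastigotes at MOI 10:1 for 24 h. Free parasites were removed by three PBS washes. Compounds at 3.1, 6.25, 12.5, 25 and 50 µM were incubated 72 h, and amastigotes were counted after Giemsa staining. Triplicates, two separate experiments; IC50 by nonlinear regression.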

Trypanosoma cruzi [5] = test: Antitrypanosomal activity against Trypanosoma cruzi MHOM/Pe/2011/Arequipa;DTU 5 epimastigote assessed as effect on glycerol excretion at IC50 after 72 hrs by H NMR method relative to control; format: functional, organism-based
Summary of the method: (§5)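 Cells were spun at 800 × g for 10 min and culture supernatants analysed by 1H NMR. Catabolite peaks were expressed as % variation versus untreated parasites.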

Trypanosoma cruzi [6] = test: Antitrypanosomal activity against bloodstream trypomastigote stage of Trypanosoma cruzi IRHOD/CO/2008/SN3;DTU 1 isolated from parasite infected BALB/c Albino mouse cardiac cells after 24 hrs by Neubauer chamber based cell counting method; format: functional, organism-based; settings: IRHOD/CO/2008/SN3;DTU 1, 24 h
Summary of the method: (§6)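 Bloodstream trypomastigotes were taken by cardiac puncture from infected BALB/c mice and diluted in RPMI + 10% heat-inactivated FBS. At 2 × 10^6/mL they were exposed to 3.1–50.0 µM (lower where needed) for 24 h at 37 °C, 5% CO2, and counted in a Neubauer chamber. Triplicates, at least three experiments; IC50 by nonlinear regression.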

[7] = as §1, with “creatine kinase muscle to brain ratio” for “urea”; format: organism-based; parameters: scale not given: the % may be the effect or the level left; settings: in vivo; summary of the method: as §2
[8] = Selectivity index, ratio of IC50 for African green monkey Vero cells to IC50 for Trypanosoma cruzi TINF/CH/1956/Tulahuen;DTU 6 amastigote forms; format: toxicity; settings: read-out: Selectivity Index
Summary of the method: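 Vero cells (1 × 10^4/well) were infected with trypomastigotes at MOI 10:1 for 24 h and washed with PBS. They were then exposed to 3.1–50 µM for 72 h at 37 °C in 5% CO2, and amastigotes were counted after Giemsa staining. Triplicates in two determinations; nonlinear regression.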

Trypanosoma cruzi [9] = test: as §3, with “as parasite-free stomach” for “as reduction in serum Ig-G level”, “infection” for “infection and”, “measured after” for “measured at”, “by PCR method relative to control” for “by ELISA”; format: functional
Summary of the method: (§7)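 Female BALB/c mice (10–12 weeks, three per group) were infected i.p. with 5 × 10^5 Arequipa bloodstream trypomastigotes. Dosing was oral, 20 mg/kg/day for 5 days, as a suspension in 5% DMSO/0.5% HPMC. Cyclophosphamide 200 mg/kg i.p. was given at day 80 pi. At necropsy (day 100) tissues were tested by PCR on the splice leader region (primers TC/TC1, 300 bp). Scored as x/3 mice positive.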

Trypanosoma cruzi [10] = test: as §3, with “infection” for “infection followed by cyclophosphamide induced immunosuppression on day 80 post infection”, “79” for “100”; format: functional, organism-based; summary of the method: as §4
Trypanosoma cruzi [11] = test: as §3, with “chronic” for “acute”, “70” for “8”, “infection” for “infection followed by cyclophosphamide induced immunosuppression on day 80 post infection and”, “76” for “100”; format: functional, organism-based; summary of the method: as §4
Trypanosoma cruzi [12] = test: Antitrypanosomal activity against Trypanosoma cruzi MHOM/Pe/2011/Arequipa;DTU 5 epimastigote assessed as effect on D-lactate excretion at IC50 after 72 hrs by H NMR method relative to control; format: functional, organism-based; summary of the method: as §5
Trypanosoma cruzi [13] = test: Antitrypanosomal activity against bloodstream trypomastigote stage of Trypanosoma cruzi MHOM/Pe/2011/Arequipa; DTU 5 isolated from parasite infected BALB/c Albino mouse cardiac cells after 24 hrs by Neubauer chamber based cell counting method; format: functional, organism-based; settings: DTU 5, 24 h; summary of the method: as §6
Trypanosoma cruzi [14] = test: (§8) Antitrypanosomal activity against Trypanosoma cruzi MHOM/Pe/2011/Arequipa;DTU 5 bloodstream trypomastigote infected in BALB/c mouse assessed as parasite-free adipose tissue in acute phase at 20 mg/kg/day, po administered for 5 consecutive days starting from day 8 post infection followed by cyclophosphamide induced immunosuppression on day 80 post infection measured after day 100 post infection by PCR method relative to control; format: functional; summary of the method: as §7
Trypanosoma cruzi [15] = test: as §3, with “infection” for “infection followed by cyclophosphamide induced immunosuppression on day 80 post infection”, “14” for “100”; format: functional, organism-based; summary of the method: as §4
Trypanosoma cruzi [16] = test: Trypanocidal activity against Trypanosoma cruzi TINF/CH/1956/Tulahuen;DTU 6 trypomastigote forms infected in BALB/c albino mouse measured after 24 hrs by Neubauer chamber method; settings: TINF/CH/1956/Tulahuen;DTU 6, 24 h
Trypanosoma cruzi [17] = test: as §8, with “as parasite-free bone marrow in chronic” for “as parasite-free adipose tissue in acute”, “marrow in chronic phase at” for “tissue in acute phase at”, “from day 70 post infection” for “from day 8 post infection”; format: functional; summary of the method: as §7
[18] = as §1, with “creatine kinase muscle to brain ratio” for “urea”, “chronic” for “acute”, “70” for “8”, “76” for “14”, “infection” for “infection by biochemical analysis”; format: organism-based; parameters: scale not given: the % may be the effect or the level left; settings: in vivo; summary of the method: as §2
Trypanosoma cruzi [19] = test: as §8, with “heart” for “adipose tissue”; format: functional; summary of the method: as §7

| Structure (SMILES) | Activity [1] | Activity (Trypanosoma cruzi [2]) | selectivity ratio [3] | pIC50 (Trypanosoma cruzi [4]) | Activity (Trypanosoma cruzi [5]) | pIC50 (Trypanosoma cruzi [6]) | Activity [7] | selectivity ratio [8] | Activity (Trypanosoma cruzi [9]) | Activity (Trypanosoma cruzi [10]) | Activity (Trypanosoma cruzi [11]) | Activity (Trypanosoma cruzi [12]) | pIC50 (Trypanosoma cruzi [13]) | Activity (Trypanosoma cruzi [14]) | Activity (Trypanosoma cruzi [15]) | pIC50 (Trypanosoma cruzi [16]) | Activity (Trypanosoma cruzi [17]) | Activity [18] | Activity (Trypanosoma cruzi [19]) |
| --- | --- | --- | --- | --- | --- | --- | --- | --- | --- | --- | --- | --- | --- | --- | --- | --- | --- | --- | --- |
| O=C(CCN1CCN(c2ccc(Cl)cc2)CC1)c1ccc(O)cc1 | <= 10% | Active | 49.6 | 5.52 | Active | 5.70 | <= 30% | 34.5 | 50% | Active | Active | Active | 6.15 | 50% | Active | 5.68 | 63% | <= 30% | 50% |
| O=C(Cn1ccnc1[N+](=O)[O-])NCc1ccccc1 [BENZNIDAZOLE] | <= 30% | Active | > 29.9 | 5.41 | Active | 4.48 | <= 30% | > 51.7 | 25% | Active | Active | Active | 5.21 | 25% | Active | 5.17 | 38% | <= 30% | 25% |
| O=C(CCN1CCN(c2ccc(C(F)(F)F)cc2)CC1)c1ccc(O)cc1 | <= 10% | Active | 45.7 | 5.41 | Active | 5.68 | <= 30% | 27.4 | 13% | Active | Active | Active | 6.05 | 13% | Active | 5.64 | 50% | <= 30% | 13% |
